Screening results (PubChem)
Most compounds without a hit are left out; they make up all but 1.5% or so of the library.
GalR3 antagonist – GalR3 antagonists in HEK293 cells, primary screen, cell-based, fluorescence readout. AID 651719, 2012. 360,000 tested, 0.44% active. HEK293 GalR3-CNG cAMP membrane potential fluorescence; galR3 body fused to GalR1 C-terminus. inhibition, % at 3 µM. Galanin receptor type 3 (Homo sapiens), O60755;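 active means inhibition above the screen-wide average plus 3 SD, cut at about 13% in these data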;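 further: forskolin and galanin both at EC90 stimulate the cells; cAMP rise reported by CNG channel membrane potential dye signal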
Target sequence (O60755 1-299 limits assumed): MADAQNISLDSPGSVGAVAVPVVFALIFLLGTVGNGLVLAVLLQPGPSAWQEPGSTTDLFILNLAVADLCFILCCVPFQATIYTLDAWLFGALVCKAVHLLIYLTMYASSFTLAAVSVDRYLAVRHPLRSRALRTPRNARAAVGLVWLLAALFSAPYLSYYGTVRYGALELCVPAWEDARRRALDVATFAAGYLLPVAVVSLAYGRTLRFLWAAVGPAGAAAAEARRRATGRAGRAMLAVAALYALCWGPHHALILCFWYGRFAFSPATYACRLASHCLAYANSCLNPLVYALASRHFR
NR2E3 ag-1 – inhibitors of NR2E3-RetCOR corepressor binding, primary screen, NR2E3 agonist project, biochemical, TR-FRET, GST-NR2E3, biotin-RetCOR | Photoreceptor-specific nuclear receptor (Homo sapiens), Q9Y5X4 | 1536-well | inhibition of corepressor binding, % at 4.78 µM | 320,000 tested, 0.12% active | AID 2300, 2010;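 active means percent inhibition above the cutoff of mean plus 3 SD of all tested compounds, set per screening campaign, cut at about 20% in these data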
Target sequence (Q9Y5X4 whole entry, looked up): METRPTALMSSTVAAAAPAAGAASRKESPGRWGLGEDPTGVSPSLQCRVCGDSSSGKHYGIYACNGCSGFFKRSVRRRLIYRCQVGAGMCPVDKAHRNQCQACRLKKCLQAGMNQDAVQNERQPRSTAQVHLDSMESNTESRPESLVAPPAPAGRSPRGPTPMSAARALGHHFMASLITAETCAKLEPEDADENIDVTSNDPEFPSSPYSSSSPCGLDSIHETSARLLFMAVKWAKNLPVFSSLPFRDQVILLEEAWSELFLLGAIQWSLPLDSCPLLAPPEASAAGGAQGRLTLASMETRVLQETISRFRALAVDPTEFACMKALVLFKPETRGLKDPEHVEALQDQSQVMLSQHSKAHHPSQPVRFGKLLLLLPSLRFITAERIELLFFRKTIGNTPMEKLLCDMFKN
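Material – GST-tagged NR2E3 plus biotinylated RetCOR corepressor · Quantity – NR2E3 fusion 1.35 nM · Times – 5 h incubation at 4 °C · Medium – pH 7.5 Tris-based buffer · Technique – TR-FRET, Eu(K)-anti-GST donor, streptavidin-D2 acceptor, ex 340, em 617/671 nm · Benchmarks – high control biotin, low control 0.6% DMSO · Format – 1536-well plates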
697 NFkB inh – inhibitors of PMA/ionomycin-induced NF-kB reporter, 697 cells, primary screen, B-cell NF-kB inhibitor project, cell-based, luminescence, uHTS | 697 B-cell NF-kB luciferase reporter, 16 h | inhibition, % at 4 µM | 330,000 tested, 0.33% active; in the data active means inhibition above about 35%
NR2E3 ag-2 – NR2E3 agonists in two-hybrid cells, primary screen, cell-based, luminescence, CHO-S, Gal4-NCOR/VP16-NR2E3; luciferase; inhibition of corepressor binding, % at 3.98 µM; 360,000 tested, 0.35% active; AID 602229, 2012;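 active means inhibition above the mean of all tested compounds plus 3 SD, cut at about 70% in these data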;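 further: higher means lower luciferase signal from less NR2E3 corepressor binding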
JMJD2C inh – inhibitors of GASC-1 histone demethylase, primary screen, biochemical, fluorescence, DELFIA europium. inhibition, % at 2.35 µM. AID 2099, 2009. GST-JMJD2C(1-420) H3K9me3 demethylation. Lysine-specific demethylase 4C (Homo sapiens), Q9H3R0. 330,000 tested, 0.069% active;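 active means more than half of a compound's replicate wells show inhibition beyond 50%, single wells judged on their own value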;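 further: signal counts dimethyl H3K9 product captured on neutravidin plate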
Jurkat NFkB inh – inhibitors of induced NF-kB luciferase reporter, primary screen, TCR NF-kB activation inhibitor project, cell-based, luminescence, uHTS; Jurkat, PMA/ionomycin-induced NF-kB luciferase reporter; inhibition, % at 4 µM; 330,000 tested, 0.53% active; in the data active means inhibition above about 50%
Jurkat NFkB conf – PMA/ionomycin-induced NF-kB reporter inhibitors, Jurkat retest, confirmation, T-cell NF-kB inhibitor project, cell-based, luminescence, single concentration. shares compounds with Jurkat NFkB inh. Jurkat NF-kB luciferase, 16 h. inhibition, % at 4 µM. 2,700 tested, 27% active. AID 435020, 2010;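 active means inhibition reaching about 45% at 4 µM in either replicate, limit read from the data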
697 NFkB conf – PMA/ionomycin-induced NF-kB reporter inhibitors, 697 retest, confirmation, B-cell NF-kB inhibitor project, cell-based, luminescence, single concentration | shares compounds with 697 NFkB inh | 697 B-cell NF-kB luciferase, 16 h | inhibition, % at 4 µM | 2,000 tested, 35% active | AID 449746, 2010; in the data active means inhibition mostly above about 28%, no sharp cut-off; inactive means mostly below about 22%
NR2E3 ag conf – NR2E3 agonist confirmation in cells, cell-based, luminescence, CHO-S two-hybrid. AID 624378, 2012. CHO-S mammalian two-hybrid NR2E3-NCOR, luciferase luminescence. 2,300 tested, 51% active. shares compounds with NR2E3 ag-2. inhibition, % at 3.98 µM;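 active means average inhibition above a cutoff equal to the mean inhibition of all tested compounds plus one SD, cut at about 70% in these data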
VP16 counter – GAL4-VP16 reporter modulators, confirmation, counter-screen for NR2E3 agonist project, cell-based, luminescence, CHO-S, high throughput. shares compounds with NR2E3 ag-2. CHO-S GAL4-VP16 luciferase reporter. inhibition, % at 3.98 µM. 2,300 tested, 29% active;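 active means mean inhibition above a cutoff equal to the average over all tested compounds plus one standard deviation, cut at about 70% in these data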;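 further: luciferase from a UAS reporter driven by GAL4-VP16 transactivation; higher means less reporter light so more repression of VP16 activity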
Of the large screens only hits and unclear results are named; the others gave an inactive call (follow-up assays come after a bar, where shown).

COc1ccccc1C(=O)Nc1nc2ccccc2[nH]1	697 NFkB inh 69, NR2E3 ag-2 82, Jurkat NFkB inh 91 | Jurkat NFkB conf 93 | 697 NFkB conf 67 | NR2E3 ag conf 77 | VP16 counter inactive
c1ccc(-c2noc(-c3ccc4ccccc4c3)n2)nc1	Jurkat NFkB inh 54 (no result: GalR3 antagonist) | Jurkat NFkB conf 77 | NR2E3 ag conf inactive | VP16 counter inactive
Cn1cc(/C=C/C(=O)c2ccccc2)c2ccccc21	none | Jurkat NFkB conf inactive | 697 NFkB conf inactive
COc1ccc(-c2cn3ccc4ccccc4c3n2)cc1	none | Jurkat NFkB conf inactive | 697 NFkB conf inactive
COc1cnc(-c2ccccn2)nc1Sc1ccc(Cl)cc1	none | NR2E3 ag conf inactive | VP16 counter inactive
COc1ccccc1N(Cc1ccccc1)S(=O)(=O)c1cccc(C(=O)Nc2cc(C)ccn2)c1	none | 697 NFkB conf inactive
CC(=O)N(/N=C1\Sc2ccccc2C1=O)c1ccc(C)cc1C	none | NR2E3 ag conf inactive | VP16 counter inactive
Clc1ccc(-c2cn3ccccc3n2)cc1	none | Jurkat NFkB conf inactive | 697 NFkB conf inactive
O=C(CN1C(=O)c2ccccc2S1(=O)=O)c1ccc2c(c1)OCCCO2	697 NFkB inh 94, NR2E3 ag-2 97, Jurkat NFkB inh 96 | Jurkat NFkB conf 94 | 697 NFkB conf 89 | NR2E3 ag conf 94 | VP16 counter 89
CCOc1ccc(C(=O)NC2CC3CCCC(C2)N3Cc2ccccc2)cc1 (stereo not drawn)	none
Cc1cc(C)nc(NS(=O)(=O)c2ccc(N/C=C/C(=O)c3ccc(Cl)c(Cl)c3)cc2)n1	none
Cc1ccc(C(=O)O/N=C(\N)Cc2cccs2)c(Cl)c1	none (no result: GalR3 antagonist) | Jurkat NFkB conf inactive | 697 NFkB conf inactive
Cc1cc(=O)[nH]n(CCO)c1=O	none
COc1ccc(-c2csc(Nc3ccccn3)n2)cc1OC	none | Jurkat NFkB conf inactive | 697 NFkB conf inactive
O=C(CN1C(=O)c2ccccc2S1(=O)=O)c1ccc2c(c1)OCCO2	697 NFkB inh 93, Jurkat NFkB inh 94 | Jurkat NFkB conf 92 | 697 NFkB conf 92 | NR2E3 ag conf 85 | VP16 counter inactive
COc1cc(SC)ccc1C(=O)Nc1nc2ccccc2[nH]1	697 NFkB inh 92, NR2E3 ag-2 110, Jurkat NFkB inh 99 | Jurkat NFkB conf 98 | 697 NFkB conf 98 | NR2E3 ag conf 95 | VP16 counter 91
Nc1nc2n[nH]nc2c(=O)[nH]1	NR2E3 ag-2 81, Jurkat NFkB inh 64 | Jurkat NFkB conf 74 | NR2E3 ag conf inactive | VP16 counter inactive
COCCn1c(C)cc(C(=O)CSc2nc3ccccc3c(=O)n2Cc2ccco2)c1C	none | Jurkat NFkB conf inactive | 697 NFkB conf inactive
Cc1ccc2nc(-c3ccc(NC(=O)C(C)Sc4nncs4)cc3)sc2c1 (stereo not drawn)	none | Jurkat NFkB conf inactive
CCOC(=O)c1c(C)[nH]c(N=Nc2ccc(C)cc2)c1C	none | 697 NFkB conf inactive
CC(C)(C)c1ccc(C(=O)Nc2ccc(CC(=O)O)cc2)o1	697 NFkB inh 84, Jurkat NFkB inh 60 | Jurkat NFkB conf 73 | 697 NFkB conf 86 | NR2E3 ag conf inactive | VP16 counter inactive
Cc1ccc(C)c(S(=O)(=O)Nc2ccccc2C(=O)Nc2cc(C)on2)c1	none | NR2E3 ag conf inactive | VP16 counter inactive
Cc1cc(-c2nnc(CCC(=O)N3CCN(Cc4cccc(F)c4)CC3)o2)c(C)o1	none
CC(Oc1ccc(Cl)cc1Cl)c1nc(-c2ccc(NC(=O)c3ccncc3)cc2)no1 (stereo not drawn)	Jurkat NFkB inh 51 | Jurkat NFkB conf 57 | NR2E3 ag conf 78 | VP16 counter 72
Cc1cc(C(=O)COc2cccnc2[N+](=O)[O-])c(C)n1-c1ccccc1	NR2E3 ag-2 71, Jurkat NFkB inh 65 | Jurkat NFkB conf inactive | NR2E3 ag conf 72 | VP16 counter inactive
CCN(CC)c1ccc(S(=O)(=O)Nc2cc(Cl)ccc2Cl)cc1NC(=S)NC(=O)C1CCCC1	none | NR2E3 ag conf inactive | VP16 counter inactive
N#Cc1c(NC(=O)CSc2ncn[nH]2)sc2c1CCCCC2	697 NFkB inh 70, Jurkat NFkB inh 63 | Jurkat NFkB conf 65 | 697 NFkB conf 59
CCCCCNC(=O)c1ccc2c(=O)n(CC3CCCO3)c(=O)[nH]c2c1 (stereo not drawn)	697 NFkB inh 104, Jurkat NFkB inh 99 | Jurkat NFkB conf inactive | 697 NFkB conf 60
CS(=O)(=O)Nc1ccc(C(=O)Nc2ccc3ccccc3c2)cc1	none | Jurkat NFkB conf inactive | 697 NFkB conf inactive
CCNc1nc(NCC)n2c(SC(C(=O)Nc3cc(C)ccc3OC)c3ccccc3)nnc2n1 (stereo not drawn)	none
Cn1c(-c2ccccc2F)cc2onc(-c3ccccc3)c2c1=O	none | Jurkat NFkB conf inactive | 697 NFkB conf inactive
Cc1ccc(-c2csc(Nc3ccccn3)n2)cc1	none | Jurkat NFkB conf inactive | 697 NFkB conf inactive
COC(=O)N1Cc2ccnnc2CC1c1ccccc1-c1ccccc1 (stereo not drawn)	none (no result: NR2E3 ag-1, 697 NFkB inh, NR2E3 ag-2, JMJD2C inh, Jurkat NFkB inh)
CCN1/C(=C/c2ccc3ccccc3[n+]2CC)C=Cc2ccccc21	GalR3 antagonist 53, NR2E3 ag-2 88, Jurkat NFkB inh 97 | Jurkat NFkB conf 71 | NR2E3 ag conf 98 | VP16 counter 88
O=C(NCCc1cn2ccccc2n1)c1cc(COc2ccc3ncccc3c2)on1	none | NR2E3 ag conf inactive | VP16 counter inactive
CC(C)(C)C(=O)CSc1ncnc2c1cnn2-c1ccccc1	none | Jurkat NFkB conf inactive | 697 NFkB conf inactive
O=C(O)c1ccc(N2CCCCS2(=O)=O)cc1	none
N#Cc1c(-c2cccs2)cc(-c2ccccn2)nc1N	none | NR2E3 ag conf inactive | VP16 counter inactive
CC(=O)/C(C#N)=C1\NC(=O)C(Cc2ccccc2Cl)S1 (stereo not drawn)	none | 697 NFkB conf inactive
Nc1nc(-c2ccc3ccccc3c2)cs1	none | Jurkat NFkB conf inactive
